Test results taken from ChEMBL document CHEMBL1909531, “Mitochondrial respiration inhibitors suppress protein translation and hypoxic signaling via the hyperphosphorylation and inactivation of translation initiation factor eIF2α and elongation factor eEF2” (J Nat Prod, 2011).
Calls of active or inactive are those of the source. The rule behind the calls is not given here.

Experiments:
[1] = target: Serine/threonine-protein kinase mTOR (Homo sapiens) (UniProt P42345); assay: Inhibition of mTOR in human MDA-MB-231 cells assessed as eEF2 hyperphosphorylation on Ser 56 at 1 to 10 uM after 30 mins by Western blotting; assay type: cell-based
Summary of the method: (§1)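 Cells seeded at 0.8 × 10^6 per well, exposed 30 min at 37 °C, 5% CO2, in DMEM/F12 with 5% FBS. Lysed in modified RIPA (pH 7.6) with protease and phosphatase inhibitors; 40 µg protein run on 4–20% gels, nitrocellulose transfer. Phospho-specific and total eIF2α/eEF2 primaries at 1:1,000, HRP anti-rabbit at 1:2000, chemiluminescence on film.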

T47D [2] = assay: Inhibition of HIF1alpha protein accumulation under hypoxic condition in human T47D cells at 3 uM after 4 hrs by Western blot analysis; assay type: functional, cell-based
T47D [3] = assay: Inhibition of HIF1beta protein accumulation under hypoxic condition in human T47D cells at 3 uM after 4 hrs by Western blot analysis; assay type: functional, cell-based
T47D [4] = assay: Inhibition of cellular respiration in human T47D cells at 0.3 uM by oxygen consumption assay in presence of complex 3 substrate antimycin A; assay type: functional, cell-based
[5] = target: T1, Hypoxia inducible factors; HIF-1-alpha, HIF-2-alpha (Homo sapiens, UniProt Q16665+Q99814); assay: Inhibition of hypoxia-induced HIF1 activation in human T47D cells after 16 hrs by HRE3-TK-luciferase reporter gene assay; assay type: cell-based
Summary of the method: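 T47D cells carrying the pHRE3-TK-Luc reporter, grown in DMEM/F12 with 10% FBS; HIF-1 induced by hypoxia (1% O2). Activity reported as % inhibition of the induced control, calculated as [1 − (treated/control)] × 100.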

T47D [6] = assay: Inhibition of 1, 10-phenanthroline-induced HIF1alpha protein accumulation in human T47D cells at 3 uM after 4 hrs by Western blot analysis; assay type: functional, cell-based
T47D [7] = assay: Inhibition of cellular respiration in human T47D cells at 0.3 uM by oxygen consumption assay in presence of complex 1 substrate malate and pyruvate; assay type: functional, cell-based
Summary of the method: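 Permeabilized T47D cells, oxygen consumption measured by Clark-type electrode. Complex I respiration started with malate plus pyruvate; succinate added as complex II substrate.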

T47D [8] = assay: Antiproliferative activity against human T47D cells assessed as cell viability by SRB assay; assay type: functional, cell-based
Summary of the method: (§2)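 Cells grown in DMEM/F12 with 10% FBS, penicillin and streptomycin; 96-well viability assay, 2-day or 6-day exposure, with medium (5% FBS) and compound renewed after 3 days in the 6-day study. Read by optical density; % inhibition = [1 − (ODtreated/ODcontrol)] × 100 versus medium control.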

[9] = target: T1, Hypoxia inducible factors; HIF-1-alpha, HIF-2-alpha; assay: Inhibition of HIF1-mediated induction of Glut-1 mRNA expression in hypoxia-stimulated human T47D cells at 0.3 to 3 uM after 16 hrs by RT-PCR analysis; assay type: cell-based
[10] = target: Serine/threonine-protein kinase mTOR (Homo sapiens) (UniProt P42345); assay: Inhibition of mTOR in human MDA-MB-231 cells assessed as eIF2alpha hyperphosphorylation on Ser 51 at 1 to 10 uM after 30 mins by Western blotting; assay type: cell-based; summary of the method: as §1
T47D [11] = assay: Inhibition of cellular respiration in human T47D cells at 1 uM by oxygen consumption assay; assay type: functional
Summary of the method: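 Oxygen consumption of intact T47D cells measured with a Clark-type electrode, in serum-free DMEM/F12 at 30 °C.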

PC-3 = assay: Antiproliferative activity against human PC3 cells assessed as cell viability by SRB assay; assay type: functional, cell-based; summary of the method: as §2
[12] = target: T1, Hypoxia inducible factors; HIF-1-alpha, HIF-2-alpha; assay: Inhibition of HIF1-mediated induction of VEGF mRNA expression in hypoxia-stimulated human T47D cells at 0.3 to 3 uM after 16 hrs by RT-PCR analysis; assay type: cell-based

- Activity [1]: Dose-dependent effect
- IC50 [5]: 63 nM
- inhibition [9]: Active
- Activity [10]: Dose-dependent effect
- inhibition [12]: Active
Compound: CC(C)CC(=O)O[C@@H]1CC[C@]2(C)[C@H]3CC[C@]45C[C@]4(CC[C@@H]5[C@@H]4C[C@H]([C@@H]5OC5(C)C)OC4O)[C@]3(C)[C@H](O)C[C@H]2C1(C)C (stereo partly drawn) [SKIMMIAREPIN A]
- inhibition (T47D [2]): Active
- inhibition (T47D [3]): inactive
- inhibition (T47D [4]): inactive
- inhibition (T47D [6]): inactive
- inhibition (T47D [7]): Active
- Activity (T47D [8]): Active
- inhibition at 1 µM (T47D [11]): 73%
- Activity (PC-3): Active
